Experimental data as given in ChEMBL document CHEMBL3102784, “Salicylanilide diethyl phosphates: synthesis, antimicrobial activity and cytotoxicity” (Bioorg Med Chem, 2014).
Converted amounts (≈) assume the structure as drawn.

Key:
Format in all cases: functional
[1] = test system: Mycobacterium tuberculosis; assay: Antimycobacterial activity against isoniazid, rifamycin and streptomycin-resistant Mycobacterium tuberculosis 9449/2006 after 14 days; details: 9449/2006, 336 h
How it was run: (§1)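 Drug-resistant M. tuberculosis strains (MDR, one XDR), inoculum dilution 10^3. MIC by micromethod in Šula's semisynthetic medium at 37 °C, compounds in DMSO, concentration series as for the drug-susceptible strain. Read after 14 and 21 days.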

[2] = test system: Mycobacterium tuberculosis; assay: Antimycobacterial activity against isoniazid, rifamycin, streptomycin, ethambutol and clofazimine-resistant Mycobacterium tuberculosis Praha 1 after 14 days; details: Praha 1, 336 h; how it was run: as §1
[3] = test system: Mycobacterium tuberculosis; assay: Antimycobacterial activity against isoniazid, rifampicin, rifabutin, streptomycin and ethambutol-resistant Mycobacterium tuberculosis 234/2005 after 21 days; details: 234/2005, 504 h; how it was run: as §1
[4] = test system: Mycobacterium tuberculosis; assay: Antimycobacterial activity against isoniazid, rifampicin, rifabutin, streptomycin and ethambutol-resistant Mycobacterium tuberculosis 234/2005 after 14 days; details: 234/2005, 336 h; how it was run: as §1
[5] = test system: Mycobacterium tuberculosis; assay: Antimycobacterial activity against isoniazid, rifamycin, streptomycin, ethambutol, clofazimine, ofloxacin, gentamicin and amikacin-resistant Mycobacterium tuberculosis Praha 131 after 14 days; details: Praha 131, 336 h; how it was run: as §1
[6] = test system: Mycobacterium tuberculosis; assay: Antimycobacterial activity against isoniazid, rifamycin, streptomycin, ethambutol and clofazimine-resistant Mycobacterium tuberculosis Praha 1 after 21 days; details: Praha 1, 504 h; how it was run: as §1
[7] = test system: Mycobacterium tuberculosis; assay: Antimycobacterial activity against isoniazid, rifamycin, streptomycin, ethambutol and ofloxacin, clofazimine-resistant Mycobacterium tuberculosis Praha 4 after 21 days; details: Praha 4, 504 h; how it was run: as §1
[8] = test system: Mycobacterium tuberculosis; assay: Antimycobacterial activity against isoniazid, rifamycin, streptomycin, ethambutol, clofazimine, ofloxacin, gentamicin and amikacin-resistant Mycobacterium tuberculosis Praha 131 after 21 days; details: Praha 131, 504 h; how it was run: as §1
[9] = test system: Mycobacterium tuberculosis; assay: Antimycobacterial activity against isoniazid, rifamycin and streptomycin-resistant Mycobacterium tuberculosis 9449/2006 after 21 days; details: 9449/2006, 504 h; how it was run: as §1
[10] = test system: Mycobacterium tuberculosis; assay: Antimycobacterial activity against isoniazid, rifamycin, streptomycin, ethambutol and ofloxacin, clofazimine-resistant Mycobacterium tuberculosis Praha 4 after 14 days; details: Praha 4, 336 h; how it was run: as §1

Structure (SMILES) | MIC [1] [µM] | MIC [2] [µM] | MIC [3] [µM] | MIC [4] [µM] | MIC [5] [µM] | MIC [6] [µM] | MIC [7] [µM] | MIC [8] [µM] | MIC [9] [µM] | MIC [10] [µM]
CCOP(=O)(OCC)Oc1cc(Cl)ccc1C(=O)Nc1ccc(C(F)(F)F)cc1 | 1 (≈ 0.452 µg/mL) | 1 (≈ 0.452 µg/mL) | 1 (≈ 0.452 µg/mL) | 1 (≈ 0.452 µg/mL) | 1 (≈ 0.452 µg/mL) | 1 (≈ 0.452 µg/mL) | 1 (≈ 0.452 µg/mL) | 1 (≈ 0.452 µg/mL) | 1 (≈ 0.452 µg/mL) | 1 (≈ 0.452 µg/mL)
CCOP(=O)(OCC)Oc1ccc(Cl)cc1C(=O)Nc1ccc(C(F)(F)F)cc1 | 1 (≈ 0.452 µg/mL) | 1 (≈ 0.452 µg/mL) | 1 (≈ 0.452 µg/mL) | 1 (≈ 0.452 µg/mL) | 1 (≈ 0.452 µg/mL) | 1 (≈ 0.452 µg/mL) | 1 (≈ 0.452 µg/mL) | 1 (≈ 0.452 µg/mL) | 1 (≈ 0.452 µg/mL) | 1 (≈ 0.452 µg/mL)
CCOP(=O)(OCC)Oc1ccc(Br)cc1C(=O)Nc1ccc(C(F)(F)F)cc1 | 1 (≈ 0.496 µg/mL) | 1 (≈ 0.496 µg/mL) | 1 (≈ 0.496 µg/mL) | 1 (≈ 0.496 µg/mL) | 1 (≈ 0.496 µg/mL) | 1 (≈ 0.496 µg/mL) | 1 (≈ 0.496 µg/mL) | 1 (≈ 0.496 µg/mL) | 1 (≈ 0.496 µg/mL) | 1 (≈ 0.496 µg/mL)
CCOP(=O)(OCC)Oc1ccc(Br)cc1C(=O)Nc1ccc(Cl)c(Cl)c1 | 1 (≈ 0.497 µg/mL) | 1 (≈ 0.497 µg/mL) | 1 (≈ 0.497 µg/mL) | 1 (≈ 0.497 µg/mL) | 1 (≈ 0.497 µg/mL) | 1 (≈ 0.497 µg/mL) | 1 (≈ 0.497 µg/mL) | 1 (≈ 0.497 µg/mL) | 1 (≈ 0.497 µg/mL) | 1 (≈ 0.497 µg/mL)
CCOP(=O)(OCC)Oc1ccc(Cl)cc1C(=O)Nc1ccc(Cl)c(Cl)c1 | 1 (≈ 0.453 µg/mL) | 1 (≈ 0.453 µg/mL) | 1 (≈ 0.453 µg/mL) | 1 (≈ 0.453 µg/mL) | 1 (≈ 0.453 µg/mL) | 1 (≈ 0.453 µg/mL) | 1 (≈ 0.453 µg/mL) | 1 (≈ 0.453 µg/mL) | 1 (≈ 0.453 µg/mL) | 1 (≈ 0.453 µg/mL)
NNC(=O)c1ccncc1 [ISONIAZID] | 16 (≈ 2.19 µg/mL) | 16 (≈ 2.19 µg/mL) | 16 (≈ 2.19 µg/mL) | 16 (≈ 2.19 µg/mL) | 16 (≈ 2.19 µg/mL) | 16 (≈ 2.19 µg/mL) | 16 (≈ 2.19 µg/mL) | 16 (≈ 2.19 µg/mL) | 16 (≈ 2.19 µg/mL) | 16 (≈ 2.19 µg/mL)
